Series [1] is described as follows: Cytotoxicity against rat IEC-6 cells assessed as cell survival at 10 uM after 72 hrs by MTT assay relative to control. The format is cell-based. The note with it: read-out: Survival. (In general: Tetrazolium assays rely on reduction of a dye to a coloured formazan, in cell work by metabolically active cells.)
The target of series [2] is T1, X-box-binding protein 1 (Rattus norvegicus) (UniProt Q9R1S4).
T1 sequence (whole entry): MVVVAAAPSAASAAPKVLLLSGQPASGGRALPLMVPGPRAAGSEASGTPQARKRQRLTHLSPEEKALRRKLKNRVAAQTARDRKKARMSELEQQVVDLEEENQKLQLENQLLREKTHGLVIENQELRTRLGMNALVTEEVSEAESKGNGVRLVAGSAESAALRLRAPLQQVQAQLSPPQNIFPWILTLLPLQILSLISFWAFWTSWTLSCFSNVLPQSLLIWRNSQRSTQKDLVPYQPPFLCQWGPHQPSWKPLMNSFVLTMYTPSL
As to the kind of experiment: Transactivation of XBP1 in rat IEC-6 cells at 10 uM after 48 hrs by dual luciferase reporter gene assay relative to con2. The series is classed as cell-based. The procedure, abridged:
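XBP 1 transcriptional activation measured by dual luciferase reporter detection. Con 2 is the pGL3-basic vector control, and activation is expressed as a fold ratio against it. Con 1 serves as background contrast, and 8-oxodihydrocoptisine is the positive control. Compounds are tested at 10 μM.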

We go through ten molecules from ChEMBL document CHEMBL3632466, “Cembranoids from the Gum Resin of Boswellia carterii as Potential Antiulcerative Colitis Agents” (J Nat Prod, 2015).

The source made the active and inactive calls. No cut-off for these calls is given here.

Regarding `CC(C)[C@@]12CC[C@@](C)(O1)[C@H](O)CC/C(C=O)=C/CC[C@@]1(C)O[C@@H]1C2`, in series [1], the viability at 72 h, 10 µM worked out at 87%. This molecule also came in with a fold change (FC) in series [2] of 1.6.
For `CC(C)[C@@]12CC[C@@](C)(O1)[C@@H]1CC[C@@](C)(O1)[C@@H](O)C[C@@H]1O[C@@]1(C)[C@H](O)C2`, in series [1], the viability at 72 h, 10 µM is 87%. The outcome in series [2] was Active.
Regarding `C/C1=C/C[C@@H](O)[C@@]2(C)CC[C@@](C(C)C)(C[C@@H](O)[C@]3(C)CC[C@H]1O3)O2`, the viability at 72 h, 10 µM in series [1] was determined as 87%. Besides, in series [2], the fold change (FC) is 1.5.
Turning to `C/C1=C\CC[C@]2(C)O[C@H]2C[C@]2(C(C)C)CC[C@@](C)(O2)[C@H](O)CC1=O` (relative stereo), the viability at 72 h, 10 µM in series [1] is 87%. For the same molecule, the result in series [2] was Active.
For the molecule `O=c1c2c3c(ccc2cc2n1CCc1cc4c(cc1-2)OCO4)OCO3`, the fold change (FC) in series [2] was determined as 2.2.
Turning to `C/C1=C\[C@@H](O)C[C@@]2(C)O[C@@H]2C[C@]2(C(C)C)CC[C@@](C)(O2)[C@H](O)CC1=O`, in series [1], the viability at 72 h, 10 µM is 87%. In series [2], the fold change (FC) amounted to 2.5.
For `C/C1=C\CC[C@@]2(C)O[C@@H]2C[C@]2(C(C)C)CC[C@@](C)(O2)[C@H](O)CC1=O` (relative stereo) the same measures were 87% and 1.5.
`C/C1=C\CC[C@@]2(C)O[C@@H]2C[C@]2(C(C)C)CC[C@@](C)(O2)[C@H](O)CC1`: the viability at 72 h, 10 µM in series [1] amounted to 87%. Besides, in series [2], the outcome was Active.
The corresponding values for `C/C1=C\C[C@]2(C(C)C)CC[C@@](C)(O2)[C@@H]2CC[C@@](C)(O2)[C@@H](O)CC1=O` (relative stereo) are 87% and “Active”.
In the case of `C/C1=C\[C@@H](O)C[C@@]2(C)O[C@@H]2C[C@]2(C(C)C)CC[C@@](C)(O2)[C@H](O)CC1`, in series [1], the viability at 72 h, 10 µM came to 87%. Also, the outcome in series [2] was Active.
